Reference: ChEMBL document CHEMBL4373647, “Design, synthesis, and antimicrobial evaluation of 1,4-dihydroindeno[1,2-c]pyrazole tethered carbohydrazide hybrids: exploring their in silico ADMET, ergosterol inhibition and ROS inducing potential” (Medchemcomm, 2019)
Values after ≈ are worked out from the molar mass of the structure shown. Active and inactive are the calls of the source. No cut-off for these calls is given here.

Tests used:
[1] = tested on: MRC5; assay: Cytotoxicity against human MRC5 cells incubated for 48 hrs by MTT assay; assay type: cell-based; conditions: MRC5, 48 h
Summary of the method: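 Normal human lung MRC5 cells grown 24 h in 96-well plates, then exposed to a range of compound concentrations for 48 h. MTT (250 µg/mL) added for 2 h, medium replaced by DMSO, absorbance read at 570 nm. Miconazole positive control, DMSO negative control. Triplicates, mean ± S.D.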

[2] = tested on: Bacillus subtilis; assay: Bactericidal activity against Bacillus subtilis MTCC 121 assessed as bacterial killing incubated for 24 hrs; assay type: functional; conditions: MTCC 121, 24 h
Summary of the method: (§1)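 Broth tube assay: compound at 0–125 µg/mL in Mueller Hinton broth, overnight culture added to 0.5 McFarland (1.5 × 10^8 cfu/mL), held 24 h at 37 °C. 10 µL from each tube plated on Mueller Hinton agar. MBC is the lowest concentration that kills the strain. Duplicates, means reported.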

[3] = tested on: Candida albicans; assay: Antifungal activity against Candida albicans MTCC 183 assessed as inhibition of fungal growth incubated for 24 hrs by agar well diffusion method; assay type: functional
Summary of the method: (§2)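 Candida strains from MTCC, pre-cultured and spread on Mueller Hinton agar. Wells received compound dissolved in 10% DMSO, 125–0.97 µg/mL; miconazole standard over the same range, DMSO negative control. After 24 h at 37 °C, MIC was read as the lowest concentration giving an inhibition zone. Duplicate experiments, means given.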

[4] = tested on: Raoultella planticola; assay: Bactericidal activity against Klebsiella planticola MTCC 530 assessed as bacterial killing incubated for 24 hrs; assay type: functional; conditions: MTCC 530, 24 h; summary of the method: as §1
[5] = tested on: Escherichia coli; assay: Bactericidal activity against Escherichia coli MTCC 739 assessed as bacterial killing incubated for 24 hrs; assay type: functional; conditions: MTCC 739, 24 h; summary of the method: as §1
[6] = tested on: Candida albicans; assay: Ratio of MFC to MIC against Candida albicans MTCC 227; assay type: functional
Summary of the method: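 MIC by agar well diffusion: Candida lawns on Mueller-Hinton agar, wells loaded with compound in 10% DMSO (125–0.97 µg/mL), 24 h at 37 °C, lowest concentration giving an inhibition zone. MFC: compound in Mueller-Hinton broth (125–0.97 µg/mL) with yeast, 24 h at 37 °C, 10 µL plated on agar, lowest killing concentration after 24 h. Ratio is MFC/MIC.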

[7] = tested on: Staphylococcus aureus; assay: Antibacterial activity against Staphylococcus aureus MLS-16 MTCC 2940 assessed as inhibition of bacterial growth incubated for 24 hrs by agar well diffusion method; assay type: functional; conditions: MLS-16 MTCC 2940, 24 h
Summary of the method: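 Strains from MTCC; inoculum at 0.5 McFarland spread on Mueller-Hinton agar; 6 mm wells loaded with compound over 125–0.97 µg/mL; ciprofloxacin positive control (same range), DMSO negative control. Plates held 24 h at 37 °C; MIC taken as lowest concentration giving a clear inhibition zone. Triplicate runs, mean MIC reported.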

[8] = tested on: Candida albicans; assay: Fungicidal activity against Candida albicans MTCC 4748 assessed as fungal killing incubated for 24 hrs; assay type: functional; conditions: MTCC 4748, 24 h
Summary of the method: (§3)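 Compound at 125–0.97 µg/mL in Mueller Hinton broth in microcentrifuge tubes, each Candida strain added, held 24 h at 37 °C. 10 µL of the treated suspension plated on Mueller Hinton agar and incubated a further 24 h at 37 °C. MFC is the lowest concentration that kills the strain. Duplicates, means reported.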

[9] = tested on: Pichia sporocuriosa; assay: Antifungal activity against Issatchenkia hanoiensis MTCC 4755 assessed as inhibition of fungal growth incubated for 24 hrs by agar well diffusion method; assay type: functional; conditions: MTCC 4755, 24 h; summary of the method: as §2
[10] = tested on: Staphylococcus aureus; assay: Bactericidal activity against Staphylococcus aureus MTCC 96 assessed as bacterial killing incubated for 24 hrs; assay type: functional; conditions: MTCC 96, 24 h; summary of the method: as §1
[11] = tested on: Candida albicans; assay: Fungicidal activity against Candida albicans MTCC 1637 assessed as fungal killing incubated for 24 hrs; assay type: functional; conditions: MTCC 1637, 24 h; summary of the method: as §3
[12] = tested on: Micrococcus luteus; assay: Ratio of MBC to MIC against Micrococcus luteus MTCC 2470; assay type: functional
[13] = tested on: Raoultella planticola; assay: Ratio of MBC to MIC for Klebsiella planticola MTCC 530; assay type: functional
[14] = tested on: Pseudomonas aeruginosa; assay: Ratio of MBC to MIC for Pseudomonas aeruginosa MTCC 2453; assay type: functional
[15] = tested on: Candida parapsilosis; assay: Fungicidal activity against Candida parapsilosis MTCC 1744 assessed as fungal killing incubated for 24 hrs; assay type: functional; conditions: Lodderomyces parapsilosis, MTCC 1744, 24 h; summary of the method: as §3
[16] = tested on: Staphylococcus aureus; assay: Bactericidal activity against Staphylococcus aureus MLS-16 MTCC 2940 assessed as bacterial killing incubated for 24 hrs; assay type: functional; conditions: MLS-16 MTCC 2940, 24 h; summary of the method: as §1
[17] = tested on: Candida albicans; assay: Induction of ROS generation in Candida albicans MTCC 3017 assessed as accumulation of intracellular ROS level by measuring fluorescence intensity at 25 ug/ml after 24 hrs by DCFH-DA probe based fluorimetric assay; assay type: functional, organism-based
Summary of the method: (§4)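 C. albicans MTCC 3017 biofilms grown 24 h at 37 °C in 96-well plates, then treated 24 h with compound at 0, 5, 10, 15, 20, 25 µg/mL; untreated cells served as control. Cells then loaded with 10 µM DCFH-DA for 24 h in the dark, and fluorescence read at 485 nm excitation and 535 nm emission. Triplicates.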

[18] = molecular target: Lanosterol 14-alpha demethylase (Candida albicans (strain SC5314 / ATCC MYA-2876) (Yeast), UniProt P10613); assay: Inhibition of CYP51 in Candida albicans MTCC 3017 assessed as reduction in ergosterol level incubated for 20 hrs by UV-visible spectrophotometry analysis
Sequence of Lanosterol 14-alpha demethylase (P10613 whole entry): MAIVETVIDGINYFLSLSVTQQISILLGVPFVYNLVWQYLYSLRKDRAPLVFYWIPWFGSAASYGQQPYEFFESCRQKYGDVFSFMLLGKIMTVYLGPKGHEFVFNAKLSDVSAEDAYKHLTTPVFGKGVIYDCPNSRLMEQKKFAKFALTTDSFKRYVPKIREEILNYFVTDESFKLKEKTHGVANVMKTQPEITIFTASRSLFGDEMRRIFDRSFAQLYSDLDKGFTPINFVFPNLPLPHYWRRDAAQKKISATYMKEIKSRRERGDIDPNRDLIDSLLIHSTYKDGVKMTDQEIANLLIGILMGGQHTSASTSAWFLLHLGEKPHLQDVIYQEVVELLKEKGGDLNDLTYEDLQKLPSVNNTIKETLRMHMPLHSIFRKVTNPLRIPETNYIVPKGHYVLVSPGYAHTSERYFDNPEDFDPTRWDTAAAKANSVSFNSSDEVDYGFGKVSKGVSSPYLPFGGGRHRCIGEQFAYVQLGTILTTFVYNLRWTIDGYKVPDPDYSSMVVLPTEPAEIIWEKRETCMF
Summary of the method: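 Modified Breivik–Owades sterol method: Mueller Hinton broth with compound at 0, 2, 4, 8, 16 µg/mL, inoculated with single Candida colonies, shaken at 200 rpm for 20 h at 30 °C. Pellets washed and weighed, saponified in 25% alcoholic KOH for 70 min at 90 °C, sterols extracted into n-heptane, diluted 1:5 in ethanol and scanned at 230–310 nm. Triplicates.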

[19] = tested on: Candida albicans; assay: Induction of ROS generation in Candida albicans MTCC 3017 assessed as accumulation of intracellular ROS level by measuring fluorescence intensity after 24 hrs by DCFH-DA probe based fluorimetric assay; assay type: functional, organism-based; summary of the method: as §4
[20] = tested on: Candida albicans; assay: Induction of ROS generation in Candida albicans MTCC 3017 assessed as accumulation of intracellular ROS level by measuring fluorescence intensity at 5 ug/ml after 24 hrs by DCFH-DA probe based fluorimetric assay; assay type: functional, organism-based; summary of the method: as §4

| Compound | IC50 [1] | MBC [2] | MIC [3] | MBC [4] | MBC [5] | Ratio [6] | MIC [7] | MFC [8] | MIC [9] | MBC [10] | MFC [11] | Ratio [12] | Ratio [13] | Ratio [14] | MFC [15] | MBC [16] | Activity [17] | inhibition (INH) [18] | Activity [19] | Activity [20] | further results |
| --- | --- | --- | --- | --- | --- | --- | --- | --- | --- | --- | --- | --- | --- | --- | --- | --- | --- | --- | --- | --- | --- |
| O=C(N/N=C/c1ccc(O)cc1)c1n[nH]c2c1Cc1cc(F)ccc1-2 | 28.9 µg/mL (≈ 85.9 µM) | 15.6 µg/mL (≈ 46.4 µM) | inactive | 15.6 µg/mL (≈ 46.4 µM) | 7.8 µg/mL (≈ 23.2 µM) | 2 | 3.9 µg/mL (≈ 11.6 µM) | 31.2 µg/mL (≈ 92.8 µM) | 31.2 µg/mL (≈ 92.8 µM) | 7.8 µg/mL (≈ 23.2 µM) | 31.2 µg/mL (≈ 92.8 µM) | 2 | 2 | 2 | 31.2 µg/mL (≈ 92.8 µM) | 7.8 µg/mL (≈ 23.2 µM) |  |  |  |  |  |
| COc1ccc2c(c1)Cc1c(C(=O)N/N=C/c3c(F)cc(F)cc3F)n[nH]c1-2 | 37.2 µg/mL (≈ 96.3 µM) | 15.6 µg/mL (≈ 40.4 µM) | inactive | 15.6 µg/mL (≈ 40.4 µM) | 7.8 µg/mL (≈ 20.2 µM) | 2 | 3.9 µg/mL (≈ 10.1 µM) | 31.2 µg/mL (≈ 80.8 µM) | 15.6 µg/mL (≈ 40.4 µM) | 7.8 µg/mL (≈ 20.2 µM) | 31.2 µg/mL (≈ 80.8 µM) | 2 | 2 | 2 | 31.2 µg/mL (≈ 80.8 µM) | 7.8 µg/mL (≈ 20.2 µM) | Active | Dose-dependent effect | Dose-dependent effect | Active |  |
| COc1cc(/C=N/NC(=O)c2n[nH]c3c2Cc2ccccc2-3)ccc1O | 31.2 µg/mL (≈ 89.6 µM) | 7.8 µg/mL (≈ 22.4 µM) | inactive | 7.8 µg/mL (≈ 22.4 µM) | 15.6 µg/mL (≈ 44.8 µM) | 2 | 7.8 µg/mL (≈ 22.4 µM) | 7.8 µg/mL (≈ 22.4 µM) | 15.6 µg/mL (≈ 44.8 µM) | 7.8 µg/mL (≈ 22.4 µM) | 31.2 µg/mL (≈ 89.6 µM) | 2 | 2 | 2 | 31.2 µg/mL (≈ 89.6 µM) | 15.6 µg/mL (≈ 44.8 µM) |  |  |  |  |  |
| O=C(N/N=C/c1ccc(O)cc1)c1n[nH]c2c1Cc1ccccc1-2 | 35.6 µg/mL (≈ 112 µM) | 15.6 µg/mL (≈ 49 µM) | inactive | 15.6 µg/mL (≈ 49 µM) | 7.8 µg/mL (≈ 24.5 µM) | 2 | 3.9 µg/mL (≈ 12.3 µM) | > 62.5 µg/mL | 31.2 µg/mL (≈ 98 µM) | 7.8 µg/mL (≈ 24.5 µM) | 31.2 µg/mL (≈ 98 µM) | 2 | 2 | 2 | 31.2 µg/mL (≈ 98 µM) | 7.8 µg/mL (≈ 24.5 µM) |  |  |  |  |  |
| COc1ccc2c(c1)Cc1c(C(=O)N/N=C/c3ccc(O)c(OC)c3)n[nH]c1-2 | 40.8 µg/mL (≈ 108 µM) | 15.6 µg/mL (≈ 41.2 µM) |  | 7.8 µg/mL (≈ 20.6 µM) | 7.8 µg/mL (≈ 20.6 µM) | 2 | 3.9 µg/mL (≈ 10.3 µM) | 15.6 µg/mL (≈ 41.2 µM) | 15.6 µg/mL (≈ 41.2 µM) | 7.8 µg/mL (≈ 20.6 µM) | 15.6 µg/mL (≈ 41.2 µM) | 2 | 2 | 2 | 15.6 µg/mL (≈ 41.2 µM) | 7.8 µg/mL (≈ 20.6 µM) | Active | Dose-dependent effect | Dose-dependent effect | Active | MIC ([3]; MTCC 183, 24 h): 15.6 µg/mL (≈ 41.2 µM) |
